Dynein transport – dynein cargo transport inhibition. 0.47% of 220,000 active. 3617.4 mouse cells, GR-EGFP nuclear translocation imaging; test concentration mostly 20 µM; stimulated with dexamethasone, 1 µM; stronger effect = lower value. z-score, hits read low. AID 1381;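 active means plate z-score of nuclear minus cytoplasmic receptor signal below a set negative limit, without overly bright fluorescence or cell loss, cut at about -3.5 in these data, passing the limit was not always enough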;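 further: z-score of nuclear minus cytoplasmic ring GR-EGFP intensity difference per well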
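Buffer or medium: tet-free, stripped-serum medium; Also added: dexamethasone, 1.0 µM final; Technique: high-content fluorescence imaging after fixation; Times: 48 h induction, 1 h compound, 30 min dex at 37 °C; Read-out: per-cell GR-EGFP intensity, nucleus versus surrounding cytoplasmic ring, well-averaged.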
Autophagy HCS – modulators of autophagy | calls only at 10 µM (by protocol) | 0.98% of 190,000 active | MEF GFP-LC3 puncta imaging; test concentration mostly 10 µM | AID 463193;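 active means percentage of spot-positive cells more than 3 SD above its plate mean, without a fluorescence outlier flag or 80% toxicity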;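 further: spot-positive cell cutoff set from DMSO-treated cells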
Hsp70 activator – transcriptional activators of Hsp70. HeLa Hsp70 promoter luciferase reporter, luminescence; scaled: vehicle 0, proteasome-inhibitor control 100%. activation, % at 10 µM. 0.04% of 200,000 active;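 active means activation above the mean across all tested compounds plus 3 SD, cutoff set per campaign, cut at about 5.5% in these data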;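 further: 100% = MG132 at 30 µM as the positive control and 0% = DMSO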
MT stabilize HCS – stabilizes microtubules in HeLa cells; HeLa tubulin immunostaining HCS, 24 h; share of cells brighter than vehicle mean+2SD; % tubulin-high responders, % at 10 µM; 0.83% of 200,000 active;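 active means plate Z-score above 3 for both tubulin-high and condensed-nucleus cell shares, with cell loss under 80%, at 10 µM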;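 further: anti alpha tubulin signal scored within the nucleus-defined area of each cell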
bCat nuc transl – beta-catenin nuclear translocation modulation. 0.3% of 190,000 active. AID 1665. HeLa beta-catenin nuclear translocation, immunofluorescence imaging. nuclear translocation activity, % at 5 µM;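 active means nuclear translocation activity above 50% at 5 µM, with a well cell count of 50 or more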;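 further: per-cell ratio of nuclear to cytoplasmic median beta-catenin stain intensity; plate controls were DMSO negative control for no effect and GSK-3 inhibitor IX positive control for full effect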
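Test system: human HeLa cells, native beta-catenin. Compound dosing: 5 µM primary single dose, 0.1% DMSO, 0.02–20 µM confirmation series. Incubation: compound exposure 24 h at 37°C. Detection: beta-catenin immunostaining with DAPI counterstain, 20x imaging, 6 fields/well. Read-out basis: Nuclear/cytoplasmic beta-catenin signal ratio, % activation.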
The depositor's hits bear a star; i = inactive; . = not tested or not shown; + = active, no number. Most compounds without a hit are left out; they make up all but 2.1% or so of the library.

SMILES | Dynein transport | Autophagy HCS | Hsp70 activator | MT stabilize HCS | bCat nuc transl
COc1cc(C(=O)N/N=C/c2ccsc2C)cc(OC)c1OC | -0.4 | i | 0 | 11 | 163*
COCC1CCCN(Cc2nc(C(c3ccccc3)c3ccccc3)no2)C1 (stereo not drawn) | -0.24 | + | 0 | 3 | -2
CCOC(=O)C1CCCN(S(=O)(=O)c2ccccc2)C1 (stereo not drawn) | -0.086 | i | 0 | 4 | -1
Cc1ccc2ncnc(Oc3ncccc3NC(=O)C(C)(C)C)c2c1 | 0.65 | . | . | . | 0
Cc1nn(-c2ccccc2)c(C)c1NC(=O)Cc1cccs1 | -0.18 | i | 0 | 2 | -2
CCOc1ccc(NCc2nnc(SCc3ccc(Cl)cc3)n2-c2ccccc2)cc1 | -0.61 | i | 0 | 2 | -2
O=C(Cn1cnc2sc(-c3ccccc3)cc2c1=O)NCc1ccccc1 | 0.26 | + | 0 | 36* | .
COc1cccc(/C=N/n2c(SC)nnc2-c2ccccc2)c1O | -0.4 | i | 0 | 27 | 90*
O=C(NC1CCCCC1)N1CCC(c2nc(-c3ccc(S(=O)(=O)N4CCCC4)cc3)no2)CC1 | -0.59 | i | 0 | 35* | 1
CCOC(=O)C1(CC2CC2)CCN(S(=O)(=O)/C=C/c2ccccc2)CC1 | 0.044 | i | 1 | 5 | -2
COC(=O)CC/C(O)=C1\C(=O)CC(C)(C)CC1=Nc1ccccc1OC | 0.016 | i | 0 | 17* | -3
Cc1ccc(C2=NN(C(=S)Nc3ccccc3)C(c3ccco3)C2)cc1 (stereo not drawn) | 0.073 | i | 0 | 2 | -2
O=C(C1CCC(CNS(=O)(=O)c2cccc3cccnc23)CC1)N1CCc2ccccc21 (stereo not drawn) | 0.32 | + | 0 | 6 | .
COC(=O)C(Cc1ccccc1)NC(=O)c1cc(S(=O)(=O)N(C)C)ccc1Cl (stereo not drawn) | -0.61 | i | 1 | 6 | -3
Cc1ccc(S(=O)(=O)N(C)C)cc1NC(=S)N1CCN(Cc2ccc3c(c2)OCO3)CC1 | -0.34 | i | 0 | 3 | -4
CC1(C)CC(=O)c2cnc(NC(=O)CSC(=S)N3CCCCC3)nc2C1 | -0.29 | . | . | . | -1
CCOC(=O)c1cnc(SC)nc1Oc1cccc(NS(=O)(=O)c2ccc(C)cc2)c1 | -0.45 | + | 0 | 15 | 0
C/C(N)=C(/C#N)C(=O)CSc1nc2scc(-c3ccc(F)cc3)c2c(=O)n1C | 1.8 | i | 0 | 3 | -1
CCOC(=O)C1=C(O)/C(=C/c2cn(CC(=O)NCC3CCCO3)c3ccccc23)SC1=Nc1ccc(C)cc1 (stereo not drawn) | -0.8 | + | -1 | 4 | .
Cc1ccc2nc(NC(=O)CCNS(=O)(=O)c3ccc(Br)s3)sc2c1 | 0.11 | + | 0 | 6 | -3
CSc1nsc(SCC(=O)Nc2nc3ccc(C)cc3s2)n1 | 0.22 | i | 0 | 5 | 0
O=C(NCC(O)c1ccc([N+](=O)[O-])cc1)c1cccc(S(=O)(=O)N2CCCC2)c1 (stereo not drawn) | -0.023 | i | 0 | 1 | -1
Cc1ccc2cc(C#N)c(SCc3nnc(-c4ccccc4[N+](=O)[O-])o3)nc2c1 | 0.09 | + | 0 | 8 | 0
COc1ccccc1-c1cc(C(=O)N/N=C\c2cnn(C)c2C)c2ccccc2n1 | -0.41 | i | 0 | 2 | 0
CCOC(=O)C1CCCN(C(=O)c2ccc3c(c2)N(Cc2ccccc2)C(=O)c2ccccc2S3=O)C1 (stereo not drawn) | 0.52 | i | 0 | 2 | -1
SMILES | Dynein transport | Autophagy HCS | Hsp70 activator | MT stabilize HCS | bCat nuc transl
CC(=O)c1ccc(Nc2cc(C)nc3c(C)cccc23)cc1 | 1.1 | i | 0 | 18* | 67*
COc1ccc(CNC(=O)CN2C(=O)C3C4C=CC(C4)C3C2=O)cc1 (stereo not drawn) | 1.1 | + | 0 | 3 | .
Cc1nn(-c2ccccc2)c(C)c1C(=O)NNC(=O)C(F)(F)F | 1.6 | . | . | . | -1
Cc1nn(-c2ccccc2)c2c1C1(C(=O)Nc3ccccc31)N1C(=N2)Sc2ccccc21 (stereo not drawn) | -1.4 | + | 0 | 3 | -7
O=C(/C=C\c1ccco1)Nc1nc(-c2ccc3ccccc3c2)cs1 | -1.4 | i | -1 | 5 | -1
CC1C/C(=C\c2cccnc2)C(=O)/C(=C/c2cccnc2)C1 (stereo not drawn) | -6.4* | i | 110* | 32* | 0
O=C(N/N=C/c1cccc(C(F)(F)F)c1)c1cc2c(s1)-c1ccccc1CC2 | -0.091 | i | 0 | 14 | 2
CC(=O)c1ccc(Nc2cc(C)nc3ccccc23)cc1 | 0.68 | i | 0 | 27* | 43
CCOc1ccccc1NC(=O)CCCN1C(=S)NC(C)(C)CC1C (stereo not drawn) | -0.49 | i | 0 | 2 | 4
O=Cc1ccccc1OCCOc1ccccc1C=O | 1.2 | + | 0 | 4 | .
COc1ccc(CNC(=O)C/C(C)=N/NC(=O)COc2ccc(C)cc2Br)cc1 | -1.5 | i | 0 | 4 | 146*
O=C(O)c1ccccc1-n1c2ccccc2c2ccccc21 | 0.063 | . | . | . | -4
CC(C)(C)c1ccc(/C=N/OCC(=O)NCc2ccc(F)cc2)cc1 | -0.0084 | i | 0 | 12* | .
COc1ccc(OC)c(N=c2oc3cc(O)ccc3cc2C(N)=O)c1 | -0.56 | i | 0 | 5 | 0
COc1ccccc1NC(=O)c1nc[nH]c1C(=O)Nc1ccccc1OC | -1.7 | i | -1 | 31* | 6
COC(=O)[C@@]1(Cc2ccccc2)[C@H]2c3cc(C(=O)N4CCCC4)n(CCSCCO)c3C[C@H]2CN1C(=O)c1ccccc1 | -0.067 | + | 0 | 4 | 3
COc1ccc(C(=O)NC(=S)Nc2cccc(S(=O)(=O)N3CCOCC3)c2)cc1 | -0.47 | i | 0 | 22* | 0
Cc1ccc(CNc2ccc3c(c2)OCO3)cc1 | 2.7 | + | 0 | 4 | 2
Cc1ccc(NS(=O)(=O)c2ccccc2)c2c1CC(C)(C)O2 | 0.21 | i | 0 | 27* | -2
O=C(CCc1nc(-c2cccs2)no1)NCc1ccc(F)cc1Cl | -0.1 | + | 0 | 2 | .
Cc1ccccc1C1CC(=O)NC2=C1C(=O)CCC2 (stereo not drawn) | 2.6 | i | 0 | 2 | .
C=CCn1c(SCC(=O)N2CCOCC2)nc2sc3c(c2c1=O)CCCC3 | -0.7 | + | 0 | 4 | .
COc1ccc(-c2[nH]ncc2/C=C(/C#N)C(=O)NC2CCCCCC2)cc1 | 0.3 | i | 0 | 49* | 7
CN(C)c1ccc(C(=O)c2ccc(N(C)C)c3ccccc23)cc1 | -0.28 | + | 1 | 12 | 39
Cc1cc(C(=O)N/N=C/c2ccco2)c2ccccc2n1 | 0.93 | i | 0 | 7 | -5
CC1CC(C)(C)OC(C[N+]2(C)CCCCC2)O1 (stereo not drawn) | -0.38 | . | . | . | 1

Source: PubChem
